Experiments:
[1] = target: T1, 85/88 kDa calcium-independent phospholipase A2 (Homo sapiens) (UniProt O60733); test: Inhibition of human group 6A calcium-independent PLA2 treated in mixed-micelles by modified Dole assay
T1 sequence (whole entry): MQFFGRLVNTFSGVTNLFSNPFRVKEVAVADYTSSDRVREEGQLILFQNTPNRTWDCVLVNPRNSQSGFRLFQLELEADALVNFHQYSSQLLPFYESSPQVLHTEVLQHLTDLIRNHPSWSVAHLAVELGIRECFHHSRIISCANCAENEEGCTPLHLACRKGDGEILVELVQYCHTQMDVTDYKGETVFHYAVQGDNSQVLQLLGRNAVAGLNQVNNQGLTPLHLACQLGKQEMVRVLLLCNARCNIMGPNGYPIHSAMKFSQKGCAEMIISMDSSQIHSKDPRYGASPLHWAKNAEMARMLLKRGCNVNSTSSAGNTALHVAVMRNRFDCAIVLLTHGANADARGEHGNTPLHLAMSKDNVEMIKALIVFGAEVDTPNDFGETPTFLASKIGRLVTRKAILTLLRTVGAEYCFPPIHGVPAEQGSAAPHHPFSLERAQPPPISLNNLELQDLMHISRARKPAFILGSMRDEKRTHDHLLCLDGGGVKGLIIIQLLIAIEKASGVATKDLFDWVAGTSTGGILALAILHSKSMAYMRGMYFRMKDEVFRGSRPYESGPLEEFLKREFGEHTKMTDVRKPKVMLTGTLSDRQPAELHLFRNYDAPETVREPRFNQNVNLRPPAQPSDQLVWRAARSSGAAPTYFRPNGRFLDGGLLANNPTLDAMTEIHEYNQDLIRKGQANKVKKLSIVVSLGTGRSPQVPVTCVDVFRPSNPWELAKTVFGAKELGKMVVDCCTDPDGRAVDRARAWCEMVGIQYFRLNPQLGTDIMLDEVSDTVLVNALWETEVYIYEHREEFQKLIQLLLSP
In short: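 Typically 7 mole fractions from 0.00091 to 0.091 were tested. XI(50) is the inhibitor mole fraction giving 50% inhibition, from a symmetrical sigmoidal regression of % inhibition versus log concentration.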

[2] = target: T2, Cytosolic phospholipase A2 (Homo sapiens) (UniProt P47712); test: Inhibition of human group 4A cytosolic PLA2 at 0.091 mole fraction in mixed-micelles by modified Dole assay
T2 sequence (whole entry): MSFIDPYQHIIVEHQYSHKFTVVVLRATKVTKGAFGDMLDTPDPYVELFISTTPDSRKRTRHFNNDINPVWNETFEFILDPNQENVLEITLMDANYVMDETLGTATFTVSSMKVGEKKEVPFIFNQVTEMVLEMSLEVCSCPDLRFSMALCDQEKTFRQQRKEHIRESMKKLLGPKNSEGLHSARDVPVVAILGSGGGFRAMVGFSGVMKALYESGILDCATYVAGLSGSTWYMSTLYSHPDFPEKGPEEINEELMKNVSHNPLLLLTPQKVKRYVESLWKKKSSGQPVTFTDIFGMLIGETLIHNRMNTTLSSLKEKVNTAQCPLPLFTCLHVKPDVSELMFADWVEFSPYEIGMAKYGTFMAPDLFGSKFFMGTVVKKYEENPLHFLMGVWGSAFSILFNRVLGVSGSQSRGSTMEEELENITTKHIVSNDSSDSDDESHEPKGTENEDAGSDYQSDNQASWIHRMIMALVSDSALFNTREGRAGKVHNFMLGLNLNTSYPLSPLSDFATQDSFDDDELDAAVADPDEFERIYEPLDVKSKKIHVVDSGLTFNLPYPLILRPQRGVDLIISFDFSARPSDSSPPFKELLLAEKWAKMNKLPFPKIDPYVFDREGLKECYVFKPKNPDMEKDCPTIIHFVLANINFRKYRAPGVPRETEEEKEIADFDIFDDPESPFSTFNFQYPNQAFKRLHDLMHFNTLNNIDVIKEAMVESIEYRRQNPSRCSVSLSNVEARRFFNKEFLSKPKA
In short: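 Buffer was 100 mM HEPES pH 7.5 with 90 μM CaCl2, 2 mM DTT and 0.1 mg/ml BSA. Inhibitor was screened at 0.091 mole fraction. Values are average percent inhibition, and 25% or less was scored as no inhibition.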

[3] = target: T3, Phospholipase A2 group V (Homo sapiens) (UniProt P39877); test: Inhibition of human group 5 secretory PLA2 at 0.091 mole fraction in mixed-micelles by modified Dole assay
T3 sequence (whole entry): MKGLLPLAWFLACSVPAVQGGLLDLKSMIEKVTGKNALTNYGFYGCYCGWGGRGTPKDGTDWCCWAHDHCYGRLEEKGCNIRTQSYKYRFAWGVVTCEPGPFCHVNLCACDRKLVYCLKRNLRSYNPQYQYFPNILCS

[4] = target: T1, 85/88 kDa calcium-independent phospholipase A2 (Homo sapiens); test: Inhibition of human group 6A calcium-independent PLA2 at 0.091 mole fraction in mixed-micelles by modified Dole assay
[5] = target: T2, Cytosolic phospholipase A2 (Homo sapiens); test: Inhibition of human group 4A cytosolic PLA2 treated in mixed-micelles by modified Dole assay
In short: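 Buffer was 100 mM HEPES pH 7.5 containing 90 μM CaCl2, 2 mM DTT and 0.1 mg/ml BSA. About 7 inhibitor mole fractions between 0.00091 and 0.091 were tested. XI(50) came from a symmetrical sigmoidal nonlinear fit of % inhibition versus log inhibitor.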

| SMILES | XI50 (mole fraction) [1] | inhibition [2] [%] | inhibition [3] [%] | inhibition [4] [%] | XI50 (mole fraction) [5] |
| --- | --- | --- | --- | --- | --- |
| COc1ccc(CCCCC(=O)C(F)(F)C(F)(F)F)c(OC)c1 | 0.0553 | 35.6 | 38.7 | 95.6 |  |
| O=C(CCCCc1ccc(C(F)(F)F)cc1)C(F)(F)F | 0.0002 | 83.9 | 30.4 | 99.9 |  |
| O=C(CCc1ccccc1-c1ccccc1)C(F)(F)C(F)(F)F |  | < 25 |  | 90.4 |  |
| O=C(CCCCc1cccc2ccccc12)C(F)(F)C(F)(F)F | 0.0034 | 64 | 29.4 | 96.4 |  |
| O=C(CCCCc1ccc(C(F)(F)F)cc1)C(F)(F)C(F)(F)F | 0.0003 | 62.5 | 36.9 | 98.9 |  |
| O=C(CCCCc1ccc(-c2ccccc2)cc1)C(F)(F)C(F)(F)F | 0.0134 | 72.6 | 38.3 | 94.6 |  |
| O=C(CCCCc1cccc2ccccc12)C(F)(F)F | 0.0018 | 77.4 | 31.9 | 98.7 |  |
| COc1ccc(CCCCC(=O)C(F)(F)F)c(OC)c1 |  | 64.3 | < 25 | 89.6 |  |
| O=C(CCCCc1ccc2c(c1)OCO2)C(F)(F)C(F)(F)F | 0.0019 | 38.3 | 29.4 | 99.5 |  |
| COc1ccccc1CCCCC(=O)C(F)(F)F |  | 58.9 | < 25 | 82.8 |  |
| COc1ccc(CCCCC(=O)C(F)(F)C(F)(F)F)cc1OC |  | < 25 | < 25 | 78.3 |  |
| O=C(CCc1ccccc1-c1ccccc1)C(F)(F)F |  | < 25 |  | 75 |  |
| O=C(CCCCc1ccc(-c2ccccc2)cc1)C(F)(F)F | 0.0189 | 96.5 | 40.5 | 97.9 | 0.0074 |
| O=C(CCCCc1cccc2ccccc12)C(F)(F)C(F)(F)C(F)(F)F |  | 60.4 | 57.8 | 76.7 |  |
| O=C(CCCCc1ccccc1)C(F)F |  | < 25 | < 25 | 87.4 |  |
| COc1ccc2cc(CCCCC(=O)C(F)(F)F)ccc2c1 |  | 85.5 | 41.7 | 92.6 |  |
| COc1ccc(CCCCC(=O)C(F)(F)F)cc1OC |  | 28.8 | < 25 | 62.5 |  |
| COc1ccc(CCCCC(=O)C(F)(F)C(F)(F)F)cc1 | 0.0001 | < 25 | 32.8 | 99.8 |  |
| COc1ccc(CCCCC(=O)C(F)(F)F)cc1 | 0.0001 | 54.3 | < 25 | 99.8 |  |
| O=C(CCCCc1ccc(F)cc1)C(F)(F)C(F)(F)F | 0.0003 | < 25 | 29.3 | 98.2 |  |
| COc1ccccc1CCCCC(=O)C(F)(F)C(F)(F)F | 0.0263 | 30.5 | 39.1 | 95.5 |  |
| O=C(CCCc1ccccc1)C(F)F |  | < 25 | < 25 | 86.5 |  |
| O=C(CCCCc1ccc(F)cc1)C(F)(F)F | 0.0002 | 41.4 | < 25 | 98.5 |  |
| COc1ccc2cc(CCCCC(=O)C(F)(F)C(F)(F)F)ccc2c1 |  | 54.7 | 63.1 | 92.5 |  |
| O=C(CCCCc1ccc2c(c1)OCO2)C(F)(F)F | 0.0025 | 41.2 | < 25 | 98.7 |  |
